Data set [1] has as its target T1, SIRT2 (Homo sapiens, UniProt Q8IXJ6).
T1 sequence (Q8IXJ6 1-389): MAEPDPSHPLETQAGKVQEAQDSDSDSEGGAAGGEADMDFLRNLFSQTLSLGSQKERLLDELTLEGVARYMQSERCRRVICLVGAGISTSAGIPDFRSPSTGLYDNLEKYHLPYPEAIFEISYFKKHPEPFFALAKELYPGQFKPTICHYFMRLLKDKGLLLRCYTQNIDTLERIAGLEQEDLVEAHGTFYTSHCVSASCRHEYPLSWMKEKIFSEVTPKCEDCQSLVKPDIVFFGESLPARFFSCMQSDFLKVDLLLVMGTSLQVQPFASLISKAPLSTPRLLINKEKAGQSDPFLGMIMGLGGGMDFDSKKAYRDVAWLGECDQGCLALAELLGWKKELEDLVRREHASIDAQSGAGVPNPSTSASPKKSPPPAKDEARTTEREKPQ
The following applies: read-out: IC50 (SIRT2), reported; cited from earlier work.

The subject of data set [2] is Candida albicans. The note with it: 100 µg/disk; cited from earlier work.
For data set [3], the system named is Artemia salina. The note with it: cited from earlier work.
The test system of data set [4] is Biomphalaria glabrata. The note with it: cited from earlier work.
Data set [5] concerns NCI-H460 lung tumor cells. As to the kind of experiment: Cytotoxicity assay. The note with it: human lung H-460. The format is cell-based. In a few lines: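 NCI-H460 cells were seeded at 6000 cells/well in 96-well plates and dosed 24 h later. The test compound was dissolved in DMSO and diluted into medium without fetal bovine serum, with DMSO below 0.5% final. Viability was read by MTT reduction.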

The test system of data set [6] is sodium channels. As to the kind of experiment: Sodium channel blocking assay in neuro-2a cells. The format is cell-based, mouse.
The target of data set [7] is T1, SIRT2. As to the kind of experiment: Initial SIRT2 inhibitory assay. Format: biochemical. An outline of the steps:
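Reactions contained 50 µM fluor de Lys substrate, 270 nM SIRT2 and 1 mM NAD, with or without test compound, in Buffer A (25 mM Tris-HCl pH 8.0, 137 mM NaCl, 2.7 mM KCl, 1 mM MgCl2). Blanks lacked NAD. After 2 h at 37°, reactions were stopped with 2.7 mg/mL trypsin in Buffer A and developed for 20 min. Fluorescence was read at ex 360/em 460 nm.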

In data set [8] the target is T1, SIRT2. Kind of data set: Secondary SIRT2 inhibitory assay. The format is biochemical. The note with it: second assay system; for IC50: read-out: SIRT2 IC50 ± SE.
The target in data set [9] is T2, SIRT1 (Homo sapiens, UniProt Q96EB6).
T2 sequence (Q96EB6 1-747): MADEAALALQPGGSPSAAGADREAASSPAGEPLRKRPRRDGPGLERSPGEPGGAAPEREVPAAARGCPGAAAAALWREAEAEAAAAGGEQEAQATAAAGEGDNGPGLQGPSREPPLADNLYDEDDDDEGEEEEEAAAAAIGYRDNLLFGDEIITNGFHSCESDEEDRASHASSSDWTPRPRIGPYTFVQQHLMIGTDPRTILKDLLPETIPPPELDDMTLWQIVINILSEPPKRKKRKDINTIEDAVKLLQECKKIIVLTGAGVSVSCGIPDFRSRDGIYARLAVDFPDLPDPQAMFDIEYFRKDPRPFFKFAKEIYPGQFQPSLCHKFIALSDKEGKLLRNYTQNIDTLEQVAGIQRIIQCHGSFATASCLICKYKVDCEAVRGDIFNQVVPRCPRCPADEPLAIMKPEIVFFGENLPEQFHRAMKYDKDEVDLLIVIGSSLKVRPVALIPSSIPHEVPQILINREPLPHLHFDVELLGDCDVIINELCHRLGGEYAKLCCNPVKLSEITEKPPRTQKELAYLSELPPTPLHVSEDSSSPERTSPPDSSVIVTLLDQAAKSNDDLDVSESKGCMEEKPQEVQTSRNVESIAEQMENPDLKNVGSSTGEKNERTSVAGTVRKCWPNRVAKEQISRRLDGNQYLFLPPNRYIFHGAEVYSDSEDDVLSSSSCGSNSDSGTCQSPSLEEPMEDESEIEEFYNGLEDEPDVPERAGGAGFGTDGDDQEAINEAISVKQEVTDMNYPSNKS
Kind of data set: Secondary SIRT1 inhibitory assay. Format: biochemical. The following applies: read-out: SIRT1 IC50 ± SE; second assay system.

Values after ≈ are worked out from the molar mass of the structure shown. “Also recorded” adds a separate entry of the source. Read-outs that look alike come from different tables or passages of the source.

Consider `O=c1oc2ccccc2c2oc3cc(O)c(O)cc3c12` [8,9-dihydroxybenzo-[4,5]furo[3,2-c]chromen-6-one], for which the IC50 in [1] was 45 µM.

On to `CCCCCCCCCCC[C@]1(CO)CCCC(=O)O1` [Compound 1, Tanikolide], for which, in data set [2], the diameter zone inhibition is on record as 13 mm. Further, the LC50 brine shrimp in data set [3] is listed as 3.6 µg/mL (≈ 12.7 µM). In addition, in data set [4], the LC50 snail was 9.0 µg/mL (≈ 31.6 µM).

On to `CCCCCCCCCCCC(O)(CO)CCCC(=O)O` (stereo not shown) [Compound 2, Tanikolide seco acid], for which the “cytotoxicity to H-460 cell line” value in data set [5] (at 9.9 µM) was “moderately toxic; also recorded: moderate cytotoxicity”. The “sodium channel blocking activity” value in data set [6] (highest concentration tested 10 µM) was “inactive”. Moreover, in [7] (highest concentration tested 50 µM), the SIRT2 inhibitory activity entry is “inactive”.

For the compound (5R, 5’R)-tanikolide dimer [Compound 3], the “cytotoxicity to H-460 cell line” value in [5] (at 10 µM) is “did not have any activity”. Besides, the IC50 in data set [8] (listed as 5) was 3.3 ± 0.2 µM; in data set [9], 36.4 ± 8.1 µM; in data set [7] (read-out: IC50 against SIRT2, initial assay format), 0.176 µM. For the same compound, the “fold more potent to the SIRT2 isoform than to SIRT1” value (from here on “fold more potent”) in data set [8] is listed as “approximately 10 fold”. The “inhibition in sodium channel blocking assay” value in [6] (at 5.2 µM) is 54%.

Consider (5R, 5’S)-tanikolide dimer [Compound 4], for which, in data set [8], the IC50 came out at 2.4 ± 0.2 µM and the “fold more potent” value is listed as “approximately 10 fold”. In addition, in data set [9], the IC50 came to 28.8 ± 4.3 µM.

For the compound (5S, 5’S)-tanikolide dimer [ent-5], the IC50 in data set [8] was 3.1 ± 0.3 µM; in data set [9], 34.5 ± 3.5 µM. In addition, in data set [8], the “fold more potent” value is “approximately 10 fold”.

What is called IC50 is the point on the concentration scale where inhibition reaches its midpoint.

Values taken from article PMC2736347 (The Journal of organic chemistry, 2009).
